Each block holds one compound with its values, some of them ahead of it.
Tests used:
CYP3A4 = CYP3A4 (Homo sapiens, UniProt P08684); test: Drug metabolism in baculovirus infected insect cell microsomes expressing human CYP3A4 assessed as CYP3A4-mediated half life at 22.7 uM; type: ADME
How it was run: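 Incubation at 22.7 µM with human CYP3A4 supersomes. Intrinsic clearance (µL/min.pmol P450) and half-life (min) were determined.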

[1] = Cytotoxicity against human HuH7-CMV-Luc cells assessed as reduction in cell proliferation after 3 days by 5-bromo-2'-deoxyuridine incorporation assay; type: cell-based, Huh-7
How it was run: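 Huh7 cells at 1,500 cells/well, five serial compound dilutions in triplicate, 3 days of incubation. Proliferation was quantified as BrdU incorporation into DNA by ELISA.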

Hepatocyte [2] = test: Prodrug conversion in mouse cryopreserved hepatocytes assessed as 2'-deoxy-2'-spirooxetane uridine triphosphate level per million cells at 10 uM after 8 hrs by LC-MS/MS analysis; type: ADME, cell-based
How it was run: (§1)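 Plated cryopreserved hepatocytes (study B) incubated with 10 µM unlabeled prodrug for 2, 8 or 24 h. Triphosphate measured in cell lysates and expressed as pmol/million hepatocytes. Quantification limit 2 ng/10^6 cells.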

[3] = Prodrug conversion in dog cryopreserved hepatocytes assessed as 2'-deoxy-2'-spirooxetane uridine triphosphate level per million cells at 10 uM after 2 hrs by LC-MS/MS analysis; type: ADME, cell-based, Canis lupus familiaris, Hepatocyte; how it was run: as §1
[4] = Prodrug conversion in dog cryopreserved hepatocytes assessed as 2'-deoxy-2'-spirooxetane uridine triphosphate level per million cells at 10 uM after 8 hrs by LC-MS/MS analysis; type: ADME, cell-based, Canis lupus familiaris, Hepatocyte; how it was run: as §1
Hepatocyte [5] = test: Prodrug conversion in human cryopreserved hepatocytes assessed as 2'-deoxy-2'-spirooxetane uridine triphosphate level per million cells at 10 uM after 24 hrs by LC-MS/MS analysis; type: ADME, cell-based; how it was run: as §1
Hepatocyte [6] = test: Drug metabolism in human hepatocytes assessed as ((4R,5R,7R,8R)-5-(2,4-dioxo-3,4-dihydropyrimidin-1(2H)-yl)-8-hydroxy-1,6-dioxaspiro[3.4]octan-7-yl)methyl dihydrogen phosphate formation in presence of PDE4 inhibitor rolipram by LC-MS/MS analysis; type: ADME, cell-based
[7] = AUC (0 to last) in mouse plasma at 50 mg/kg, po; type: ADME, organism-based; parameters: dose 50 mg/kg, route oral, time 0 - last
How it was run: (§2)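 Oral dose 50 mg/kg, formulated in 20% HP-β-cyclodextrin. Prodrug and triphosphate were measured in plasma and liver (ng/mL or ng/g). Parameters derived were Cmax, tmax, AUC0-last, AUC0-inf and t1/2. Some prodrug data come from two independent studies.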

[8] = Cmax in mouse liver at 50 mg/kg, po; type: ADME, organism-based; parameters: dose 50 mg/kg, route oral
Liver [9] = test: Tlast in mouse liver at 50 mg/kg, po; type: ADME, organism-based; conditions: in vivo
How it was run: (§3)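 Single oral dose of 50 mg/kg formulated in 20% HP-β-cyclodextrin. Prodrug and its triphosphate were measured in plasma and liver (ng/mL or ng/g) over time, and Cmax, tmax, AUC, tlast and t1/2 were derived. For some analytes, data from two independent studies are reported.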

Liver [10] = test: Cmax in mouse liver assessed as 2'-deoxy-2'-spirooxetane uridine triphosphate at 50 mg/kg, po; type: ADME, organism-based; parameters: dose 50 mg/kg, route oral; conditions: in vivo
Liver [11] = test: Half life in mouse liver assessed as 2'-deoxy-2'-spirooxetane uridine triphosphate at 50 mg/kg, po; type: ADME, organism-based; conditions: in vivo
How it was run: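 Single oral dose of 50 mg/kg in 20% HP-β-cyclodextrin. Prodrug and triphosphate measured in plasma and liver over time (tlast 6–30 h). Half-life, Cmax, tmax and AUC0-last derived; liver/plasma ratio taken from AUC0-last. Prodrug data pooled from two independent studies.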

[12] = AUC (0 to last) in rat plasma at 50 mg/kg, po; type: ADME, organism-based; parameters: dose 50 mg/kg, route oral, time 0 - last; how it was run: as §2
Plasma [13] = test: Tlast in rat plasma at 50 mg/kg, po; type: ADME, organism-based; conditions: in vivo; how it was run: as §3
[14] = AUC (0 to infinity) in rat plasma at 50 mg/kg, po; type: ADME, organism-based; parameters: dose 50 mg/kg, time infinity, route oral; how it was run: as §2
Liver [15] = test: AUC (0 to infinity) in rat liver assessed as 2'-deoxy-2'-spirooxetane uridine triphosphate at 50 mg/kg, po; type: ADME, organism-based; parameters: dose 50 mg/kg, time infinity, route oral; conditions: in vivo; how it was run: as §2
[16] = Cmax in dog plasma at 50 mg/kg, po; type: ADME, organism-based, Canis lupus familiaris; parameters: dose 50 mg/kg, route oral
[17] = Tmax in dog plasma at 50 mg/kg, po; type: ADME, organism-based, Canis lupus familiaris; how it was run: as §3
[18] = AUC (0 to last) in dog plasma at 50 mg/kg, po; type: ADME, organism-based, Canis lupus familiaris; parameters: dose 50 mg/kg, route oral, time 0 - last; how it was run: as §2
Plasma [19] = test: Tlast in dog plasma at 50 mg/kg, po; type: ADME, organism-based, Canis lupus familiaris; conditions: in vivo; how it was run: as §3
Liver [20] = test: Cmax in dog liver assessed as 2'-deoxy-2'-spirooxetane uridine triphosphate at 50 mg/kg, po; type: ADME, organism-based, Canis lupus familiaris; parameters: dose 50 mg/kg, route oral; conditions: in vivo
Hepatocyte [21] = test: Prodrug conversion in mouse primary hepatocytes assessed as 2'-deoxy-2'-spirooxetane uridine triphosphate level per million cells at 2 uM after 24 hrs using radiolabelled compound by LC-MS/MS analysis; type: ADME, cell-based
How it was run: (§4)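 Study A: fresh primary hepatocyte cultures from mouse, rat, dog and human incubated with tritiated prodrug at 2 or 62.5 µM for 4 or 24 h. Triphosphate in cell lysates reported as pmol/million hepatocytes. Duplicate or single measurements.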

Hepatocyte [22] = test: Prodrug conversion in rat primary hepatocytes assessed as 2'-deoxy-2'-spirooxetane uridine triphosphate level per million cells at 62.5 uM after 24 hrs using radiolabelled compound by LC-MS/MS analysis; type: ADME, cell-based; how it was run: as §4
[23] = Prodrug conversion in dog primary hepatocytes assessed as 2'-deoxy-2'-spirooxetane uridine triphosphate level per million cells at 2 uM after 24 hrs using radiolabelled compound by LC-MS/MS analysis; type: ADME, cell-based, Canis lupus familiaris, Hepatocyte; how it was run: as §4
[24] = Prodrug conversion in dog primary hepatocytes assessed as 2'-deoxy-2'-spirooxetane uridine triphosphate level per million cells at 62.5 uM after 24 hrs using radiolabelled compound by LC-MS/MS analysis; type: ADME, cell-based, Canis lupus familiaris, Hepatocyte; how it was run: as §4
Hepatocyte [25] = test: Prodrug conversion in human primary hepatocytes assessed as 2'-deoxy-2'-spirooxetane uridine triphosphate level per million cells at 62.5 uM after 4 hrs using radiolabelled compound by LC-MS/MS analysis; type: ADME, cell-based; how it was run: as §4
[26] = Stability in dog primary hepatocyte supernatant assessed as parent compound level at 2 uM after 4 to 24 hrs using radiolabeled compound by HPLC analysis; type: ADME, cell-based, Canis lupus familiaris; conditions: hepatocytes
How it was run: (§5)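 Fresh primary hepatocyte cultures incubated with tritiated prodrug (5'-[3H]) at 2 and 62.5 µM for 4 and 24 h. Supernatants taken after protein precipitation and profiled by HPLC with radioactivity detection. Cell lysates profiled for metabolites by radio-LC. Cyclic monophosphate also measured by LC/MS/MS.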

Hepatocyte [27] = test: Stability in human primary hepatocyte supernatant assessed as parent compound level at 2 uM after 4 to 24 hrs using radiolabeled compound by HPLC analysis; type: ADME, cell-based; conditions: hepatocytes
Hepatocyte [28] = test: Drug metabolism in human primary hepatocyte supernatant assessed as 1-((4R,5R,7R,8R)-8-hydroxy-7-(hydroxymethyl)-1,6-dioxaspiro[3.4]octan-5-yl)pyrimidine-2,4(1H,3H)-dione formation at 2 to 62.5 uM after 4 to 24 hrs using radiolabeled compound by HPLC analysis; type: ADME, cell-based; conditions: hepatocytes; how it was run: as §5
Hepatocyte [29] = test: Drug metabolism in mouse primary hepatocyte supernatant assessed as 1-((4R,5R,7R,8R)-8-hydroxy-7-(hydroxymethyl)-1,6-dioxaspiro[3.4]octan-5-yl)pyrimidine-2,4(1H,3H)-dione formation at 2 to 62.5 uM after 4 to 24 hrs using radiolabeled compound by HPLC analysis; type: ADME, cell-based; conditions: hepatocytes; how it was run: as §5
Hepatocyte [30] = test: Drug metabolism in rat primary hepatocyte supernatant assessed as 1-((4R,5R,7R,8R)-8-hydroxy-7-(hydroxymethyl)-1,6-dioxaspiro[3.4]octan-5-yl)pyrimidine-2,4(1H,3H)-dione formation at 2 to 62.5 uM after 4 to 24 hrs using radiolabeled compound by HPLC analysis; type: ADME, cell-based; conditions: hepatocytes; how it was run: as §5

Chain of CYP3A4 (P08684 whole entry): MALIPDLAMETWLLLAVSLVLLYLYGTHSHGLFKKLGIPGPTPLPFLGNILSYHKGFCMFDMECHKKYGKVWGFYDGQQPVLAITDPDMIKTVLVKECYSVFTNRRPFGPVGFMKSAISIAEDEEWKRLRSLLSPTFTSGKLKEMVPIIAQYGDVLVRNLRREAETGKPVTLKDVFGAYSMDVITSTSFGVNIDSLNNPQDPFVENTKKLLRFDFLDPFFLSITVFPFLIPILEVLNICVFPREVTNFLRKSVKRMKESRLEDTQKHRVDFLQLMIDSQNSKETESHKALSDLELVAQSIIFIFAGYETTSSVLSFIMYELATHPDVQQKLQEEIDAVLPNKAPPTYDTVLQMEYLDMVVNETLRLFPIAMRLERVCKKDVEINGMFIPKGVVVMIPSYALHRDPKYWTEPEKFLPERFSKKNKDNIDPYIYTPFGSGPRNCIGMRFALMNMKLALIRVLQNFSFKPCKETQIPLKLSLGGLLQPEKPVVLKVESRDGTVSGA

SMILES: CC(C)O[P@@]1(=O)OC[C@H]2O[C@@H](n3ccc(=O)[nH]c3=O)[C@@]3(CCO3)[C@@H]2O1
half-life at 22.7 µM (CYP3A4): 131 min | CC50 at 72 h [1]: > 100 µM | Drug metabolism (Hepatocyte [2]): 0.95 pmol | Drug metabolism [3]: < 2 ng | Drug metabolism [4]: 0.004 pmol | Drug metabolism (Hepatocyte [5]): 0.151 pmol | Drug metabolism (Hepatocyte [6]): metabolite_detected | AUC(0-t) [7]: 2560 ng·h/mL | Cmax [8]: 701 ng/g | Tlast (Liver [9]): 6 h | Cmax (Liver [10]): 13633 ng/g | t1/2 (Liver [11]): 3.9 h | AUC(0-t) [12]: 7330 ng·h/mL | Tlast (Plasma [13]): 30 h | AUC(0-inf) [14]: 7440 ng·h/mL | AUC (Liver [15]): 758393 ng·h/g | Cmax [16]: 4650 ng/mL | Tmax [17]: 1.5 h | AUC(0-t) [18]: 25600 ng·h/mL | Tlast (Plasma [19]): 24 h | Cmax (Liver [20]): 46600 ng/g

Drug metabolism (Hepatocyte [21]): 0.049 pmol | Drug metabolism (Hepatocyte [22]): 0.39 pmol | Drug metabolism [23]: 0.007 pmol | Drug metabolism [24]: 0.11 pmol | Drug metabolism (Hepatocyte [25]): 0.24 pmol | Stability [26]: Stable | Stability (Hepatocyte [27]): Stable | Drug metabolism (Hepatocyte [28]): metabolite_detected | Drug metabolism (Hepatocyte [29]): metabolite_detected | Drug metabolism (Hepatocyte [30]): metabolite_detected
SMILES: [3H]C1O[P@](=O)(OC(C)C)O[C@@H]2[C@@H]1O[C@@H](n1ccc(=O)[nH]c1=O)[C@@]21CCO1 (stereo partly specified)
